Test results published in ChEMBL document CHEMBL2046351, “Discovery of cyclic sulfone hydroxyethylamines as potent and selective β-site APP-cleaving enzyme 1 (BACE1) inhibitors: structure-based design and in vivo reduction of amyloid β-peptides” (J Med Chem, 2012).

Tests used:
[1] = molecular target: T1, Beta-secretase 1 (Homo sapiens, UniProt P56817)
[2] = system: Mus musculus; assay: Antialzheimer activity in APP51/16 transgenic mouse expressing human APP51/16Npa and mouse Thy1 assessed as reduction in amyloid beta (1 to 40) reduction at 180 umol/kg, po measured 4 hrs post dosing; type: functional; parameters: scale not given: the % may be the effect or the level left
Summary of the method: (§1)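 Hemizygous APP51/16 mice (human APP751 wild-type under murine Thy-1 cassette, C57BL/6 background) gavaged (10 mL/kg), decapitated at 4 h. Forebrain homogenized in TBS with protease inhibitors, 1% TX-100 extract, spun 100000 rpm 30 min 4 °C. Aβ40 by 6E10 electrochemiluminescence immunoassay against spiked nontransgenic extract standards; C99 by APP-C8 western blot, densitometry. Two-tailed Student's t test versus vehicle.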

[3] = system: Mus musculus; assay: Antialzheimer activity in APP51/16 transgenic mouse expressing human APP51/16Npa and mouse Thy1 assessed as reduction in brain C99 level reduction at 180 umol/kg, po measured 4 hrs post dosing; type: functional; parameters: scale not given: the % may be the effect or the level left
Summary of the method: as §1

[4] = system: MDR1 (human); assay: Apparent permeability across MDCK cells expressing human MDR1 at 5 uM after 2 hrs by LC-MS analysis; type: ADME, cell-based, Canis lupus familiaris; conditions: dog
Summary of the method: (§2)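 MDCK cells retrovirally transduced with human MDR1, seeded on transwells ≥3 days; bidirectional transport at 5 μM, 2 h, 37 °C, LC/MS quantitation. Papp = (dQ/dt)/(A·C0), A 0.11 cm2; ER = Papp B>A / Papp A>B. Means of at least three experiments.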

[5] = organism: Homo sapiens; assay: Selectivity index, ratio of IC50 for human recombinant CatD to IC50 for human recombinant BACE1
[6] = Drug uptake in APP51/16 transgenic mouse blood at 180 umol/kg, po measured 4 hrs post dosing by LC/MS/MS analysis; type: ADME, organism-based; conditions: read-out: Drug uptake
Summary of the method: (§3)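 APP51/16 transgenic mice given oral gavage (10 mL/kg); blood and forebrain taken at 4 h postdose. Blood extracted by acetonitrile precipitation; brain homogenized in water, then acetonitrile-precipitated. LC-MS/MS quantitation against weighted linear calibration of analyte/internal standard area ratio.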

[7] = system: MDR1 (human); assay: Efflux ratio of permeability from basolateral to apical over apical to basolateral side of MDCK cells expressing human MDR1 at 5 uM after 2 hrs by LC/MS analysis; type: ADME, cell-based, Canis lupus familiaris; conditions: dog
Summary of the method: as §2

[8] = system: Brain; assay: Drug uptake in APP51/16 transgenic mouse brain at 180 umol/kg, po measured 4 hrs post dosing by LC/MS/MS analysis; type: ADME, organism-based; conditions: in vivo
Summary of the method: as §3

[9] = molecular target: Cathepsin D (Homo sapiens, UniProt P07339); assay: Inhibition of human recombinant CatD using Mca-GKPILFFRLK(DNP)-dR-NH2 as substrate after 1 hr by fluorescence analysis
[10] = molecular target: Cytochrome P450 3A4 (Homo sapiens, UniProt P08684); assay: Inhibition of CYP3A4; type: ADME
[11] = molecular target: T1, Beta-secretase 1; assay: Inhibition of human BACE-1 mediated amyloid beta 40 release in Chinese hamster CHO cells expressing human wild-type APP

Chain of Cathepsin D (P07339 65-162 limits assumed): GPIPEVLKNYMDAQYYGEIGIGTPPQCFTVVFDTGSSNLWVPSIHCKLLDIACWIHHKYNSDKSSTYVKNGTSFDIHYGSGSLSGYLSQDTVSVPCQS
Chain of Cathepsin D (P07339 169-412 limits assumed): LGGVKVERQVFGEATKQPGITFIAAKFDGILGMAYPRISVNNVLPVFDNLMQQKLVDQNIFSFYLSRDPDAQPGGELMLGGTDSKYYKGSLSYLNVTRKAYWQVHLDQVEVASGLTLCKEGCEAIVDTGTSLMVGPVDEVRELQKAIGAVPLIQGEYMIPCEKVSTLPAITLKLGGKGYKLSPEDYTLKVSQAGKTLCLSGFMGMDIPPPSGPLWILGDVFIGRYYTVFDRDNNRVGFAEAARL
Chain of Cytochrome P450 3A4 (P08684 whole entry): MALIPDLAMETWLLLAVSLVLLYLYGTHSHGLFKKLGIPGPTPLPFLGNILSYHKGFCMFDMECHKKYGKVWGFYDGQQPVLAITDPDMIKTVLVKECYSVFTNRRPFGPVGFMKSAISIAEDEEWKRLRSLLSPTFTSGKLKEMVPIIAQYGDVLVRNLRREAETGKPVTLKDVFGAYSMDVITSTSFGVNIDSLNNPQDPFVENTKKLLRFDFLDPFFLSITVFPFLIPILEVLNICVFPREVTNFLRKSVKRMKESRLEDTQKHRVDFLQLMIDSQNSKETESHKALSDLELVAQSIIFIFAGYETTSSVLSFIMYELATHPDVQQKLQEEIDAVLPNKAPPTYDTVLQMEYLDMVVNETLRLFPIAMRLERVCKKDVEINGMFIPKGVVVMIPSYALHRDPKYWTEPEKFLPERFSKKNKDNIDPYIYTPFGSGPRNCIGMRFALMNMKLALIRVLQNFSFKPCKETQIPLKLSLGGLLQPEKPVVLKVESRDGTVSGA
T1 sequence (P56817 whole entry): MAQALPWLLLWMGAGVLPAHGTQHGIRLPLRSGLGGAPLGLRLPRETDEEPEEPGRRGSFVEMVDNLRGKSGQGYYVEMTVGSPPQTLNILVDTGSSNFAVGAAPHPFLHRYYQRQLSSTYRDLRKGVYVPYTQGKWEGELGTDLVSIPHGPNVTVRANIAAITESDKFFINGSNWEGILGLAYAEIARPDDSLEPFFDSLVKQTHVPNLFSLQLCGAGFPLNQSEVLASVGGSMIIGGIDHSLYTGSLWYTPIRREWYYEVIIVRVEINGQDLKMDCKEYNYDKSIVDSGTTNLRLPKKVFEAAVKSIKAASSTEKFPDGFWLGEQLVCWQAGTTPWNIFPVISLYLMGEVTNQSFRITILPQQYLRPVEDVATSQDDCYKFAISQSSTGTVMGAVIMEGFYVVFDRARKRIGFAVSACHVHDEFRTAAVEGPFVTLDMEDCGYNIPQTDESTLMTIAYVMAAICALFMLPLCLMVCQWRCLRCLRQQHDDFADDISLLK

| Compound | IC50 [1] | Activity [2] | Activity [3] | Papp at 2 h, 5 µM [4] | Ratio IC50 [5] | concentration at 4 h [6] | efflux ratio at 2 h, 5 µM [7] | Drug uptake [8] | IC50 [9] | IC50 [10] | IC50 [11] |
| --- | --- | --- | --- | --- | --- | --- | --- | --- | --- | --- | --- |
| CC(C)(C)c1cccc(CN[C@H]2CS(=O)(=O)C[C@@H](Cc3cc(F)c(N)c(OCC(F)F)c3)[C@@H]2O)c1 | 6 nM | 18% | 32% | 22 ×10⁻⁶ cm/s | > 100 | 12.2 µM | 10 | 2.1 nmol/g | 680 nM |  |  |
| CC(C)(C)Cn1cc(CN[C@H]2CS(=O)(=O)C[C@@H](Cc3cc(F)c(N)c(OC(C(F)(F)F)C(F)(F)F)c3)[C@@H]2O)cn1 | 36 nM |  |  | 16 ×10⁻⁶ cm/s |  |  | 46 |  | 2810 nM | 6700 nM |  |
| CC(C)(C)c1ccnc(CN[C@H]2CS(=O)(=O)C[C@@H](Cc3cc(F)c(N)c(OC(C(F)(F)F)C(F)(F)F)c3)[C@@H]2O)c1 | 68 nM |  |  | 38 ×10⁻⁶ cm/s |  |  | 17 |  | 3070 nM | 400 nM |  |
| CC(C)(C)Cc1cc(CN[C@H]2CS(=O)(=O)C[C@@H](Cc3cc(F)c(N)c(OC(C(F)(F)F)C(F)(F)F)c3)[C@@H]2O)no1 | 7 nM |  |  | 20 ×10⁻⁶ cm/s |  |  | 8 |  | 510 nM | 400 nM |  |
| CC1(C)OCc2ccc(CN[C@H]3CS(=O)(=O)C[C@@H](Cc4cc(F)c(N)c(OC(C(F)(F)F)C(F)(F)F)c4)[C@@H]3O)cc21 |  |  |  | 21 ×10⁻⁶ cm/s |  |  |  |  | 1510 nM | 700 nM |  |
| CC(C)(O)c1cccc(CN[C@H]2CS(=O)(=O)C[C@@H](Cc3cc(F)c(N)c(OC(C(F)(F)F)C(F)(F)F)c3)[C@@H]2O)c1 | 2 nM |  |  | 11 ×10⁻⁶ cm/s |  |  | 30 |  | 1320 nM | 2100 nM |  |
| CCCc1n[nH]c2ccc(C[C@@H]3CS(=O)(=O)C[C@H](NCc4cccc(C(C)(C)C)c4)[C@H]3O)cc12 (racemic) | 220 nM |  |  | 30 ×10⁻⁶ cm/s |  |  | 49 |  | 1630 nM |  |  |
| CC(C)(C)c1cccc(CN[C@H]2CS(=O)(=O)C[C@@H](Cc3ccc(N)c(F)c3)[C@@H]2O)c1 | 350 nM |  |  | 21 ×10⁻⁶ cm/s | 5 |  | 1 |  | 2520 nM |  |  |
| Nc1c(F)cc(C[C@@H]2CS(=O)(=O)C[C@H](N)[C@H]2O)cc1OC(C(F)(F)F)C(F)(F)F | > 10000 nM |  |  | 13 ×10⁻⁶ cm/s |  |  | 17 |  | > 10000 nM |  |  |
| CCCN1CCC[C@@]12CCN([C@@H](C)C(=O)N[C@@H](Cc1ccccc1)[C@H](O)CNCc1cccc(C(C)C)c1)C2=O |  |  |  | 11 ×10⁻⁶ cm/s |  |  | 23 |  |  |  | 10 nM |
| Nc1c(F)cc(C[C@@H]2CS(=O)(=O)C[C@H](NCc3cccc(OC(F)(F)F)c3)[C@H]2O)cc1OC(C(F)(F)F)C(F)(F)F | 44 nM |  |  | 12 ×10⁻⁶ cm/s |  |  | 6 |  | 2530 nM | 9200 nM |  |
| CCOc1cc(C[C@@H]2CS(=O)(=O)C[C@H](NCc3cccc(C(C)(C)C)c3)[C@H]2O)cc(F)c1N | 24 nM | 34% | 54% | 18 ×10⁻⁶ cm/s | 40 | 9 µM | 3 | 3.1 nmol/g | 1030 nM |  |  |
| CCc1cc(C[C@@H]2CS(=O)(=O)C[C@H](NCc3cccc(C(C)(C)C)c3)[C@H]2O)cc(F)c1NC(C)=O | 8 nM |  |  | 17 ×10⁻⁶ cm/s | > 100 |  | 41 |  | 2300 nM |  |  |
| CC(C)(C)c1cccc(CN[C@H]2CS(=O)(=O)C[C@@H](Cc3ccc4[nH]cc(CC(F)(F)F)c4c3)[C@@H]2O)c1 (racemic) | 120 nM |  |  | 2.5 ×10⁻⁶ cm/s |  |  | 7 |  | 1490 nM |  |  |
| CC(C)(C)c1cccc(CN[C@H]2CS(=O)(=O)C[C@@H](Cc3ccc4[nH]ccc4c3)[C@@H]2O)c1 (racemic) | 2750 nM |  |  | 10 ×10⁻⁶ cm/s |  |  | 3 |  | 5530 nM |  |  |
| CC(C)(C)c1cccc(CN[C@H]2CS(=O)(=O)C[C@@H](Cc3cc(F)c(N)c(Br)c3)[C@@H]2O)c1 | 55 nM |  |  | 13 ×10⁻⁶ cm/s | 5 |  | 2 |  | 340 nM |  |  |
| CCCOc1cc(C[C@@H]2CS(=O)(=O)C[C@H](NCc3cccc(C(C)(C)C)c3)[C@H]2O)ccc1N | 45 nM |  |  | 7 ×10⁻⁶ cm/s | > 100 |  | 2 |  | 5200 nM |  |  |
| CC(C)(CO)c1cccc(CN[C@H]2CS(=O)(=O)C[C@@H](Cc3cc(F)c(N)c(OC(C(F)(F)F)C(F)(F)F)c3)[C@@H]2O)c1 | 2 nM |  |  | 12 ×10⁻⁶ cm/s |  |  | 35 |  | 600 nM | 800 nM |  |
| COC[C@@H](Oc1cc(C[C@@H]2CS(=O)(=O)C[C@H](NCc3cccc(C(C)(C)C)c3)[C@H]2O)cc(F)c1N)C(F)(F)F |  | 31% | 48% | 13 ×10⁻⁶ cm/s |  | 7.3 µM |  | 1.9 nmol/g | 250 nM |  |  |
| CCCc1cc(C[C@@H]2CS(=O)(=O)C[C@H](NCc3cccc(C(C)(C)C)c3)[C@H]2O)cc(F)c1N | 130 nM |  |  | 7 ×10⁻⁶ cm/s |  |  | 2 |  | 1390 nM |  |  |
| CC(C)(C)c1cccc(CN[C@H]2CS(=O)(=O)C[C@@H](Cc3cc(O)c(N)c(F)c3)[C@@H]2O)c1 | 120 nM |  |  | 14 ×10⁻⁶ cm/s |  |  | 27 |  | 540 nM |  |  |
| CC(C)(C)c1cccc(CN[C@H]2CS(=O)(=O)C[C@@H](Cc3cc(F)c(N)c(OC4CCC4)c3)[C@@H]2O)c1 | 11 nM |  |  | 6 ×10⁻⁶ cm/s |  |  | 3 |  | 390 nM |  |  |
| CCCOc1cc(CC2CS(=O)(=O)CC(NCc3cccc(C(C)(C)C)c3)[C@H]2O)cc(F)c1N (single isomer, unassigned) | 56 nM |  |  | 7 ×10⁻⁶ cm/s |  |  | 3 |  | 2220 nM |  |  |
| CC(C)(C)c1cccc(CN[C@H]2CS(=O)(=O)C[C@@H](Cc3cc(F)c(N)c(CCC(F)(F)F)c3)[C@@H]2O)c1 | 130 nM |  |  | 11 ×10⁻⁶ cm/s |  |  | 3 |  | 980 nM |  |  |
